Measured values reported in ChEMBL document CHEMBL5653606 (J Pharmacol Exp Ther, 2011).
Active and inactive are the calls of the source.

Columns and labels:
[1] = molecular target: T1, Fatty-acid amide hydrolase 1 (Homo sapiens) (UniProt O00519); test: Inhibition of FAAH in human brain at 10 uM in presence of FP-rhodamine by competitive activity-based protein profiling method; format: tissue-based
T1 sequence (whole entry): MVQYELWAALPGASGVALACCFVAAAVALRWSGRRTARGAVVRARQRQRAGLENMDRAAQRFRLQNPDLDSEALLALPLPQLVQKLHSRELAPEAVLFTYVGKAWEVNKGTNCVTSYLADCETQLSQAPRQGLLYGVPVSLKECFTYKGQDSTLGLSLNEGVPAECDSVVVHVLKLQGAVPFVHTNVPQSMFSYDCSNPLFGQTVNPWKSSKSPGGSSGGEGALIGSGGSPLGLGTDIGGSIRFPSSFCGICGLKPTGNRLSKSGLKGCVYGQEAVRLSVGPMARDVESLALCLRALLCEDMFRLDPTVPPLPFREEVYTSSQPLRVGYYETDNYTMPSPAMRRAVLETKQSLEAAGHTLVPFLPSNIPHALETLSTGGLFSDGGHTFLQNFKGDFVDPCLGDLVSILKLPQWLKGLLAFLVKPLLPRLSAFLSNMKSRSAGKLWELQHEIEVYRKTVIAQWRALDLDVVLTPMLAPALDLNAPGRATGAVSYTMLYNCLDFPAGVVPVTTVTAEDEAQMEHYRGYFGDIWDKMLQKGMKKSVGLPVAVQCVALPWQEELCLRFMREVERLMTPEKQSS
In short: (§1)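 Competitive ABPP on human and mouse brain, liver and heart proteomes (membrane and soluble fractions), exposed to compound at 10 or 100 μM or to DMSO. Serine hydrolases were then labeled with FP-rhodamine. Gels were read by fluorescence scanning, and loss of band labeling (FAAH or other hydrolases by kDa) was judged.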

[2] = molecular target: T2, Fatty-acid amide hydrolase 1 (Mus musculus) (UniProt O08914); test: Inhibition of FAAH in mouse brain at 10 uM in presence of FP-rhodamine by competitive activity-based protein profiling method; format: tissue-based; in short: as §1
T2 sequence (whole entry): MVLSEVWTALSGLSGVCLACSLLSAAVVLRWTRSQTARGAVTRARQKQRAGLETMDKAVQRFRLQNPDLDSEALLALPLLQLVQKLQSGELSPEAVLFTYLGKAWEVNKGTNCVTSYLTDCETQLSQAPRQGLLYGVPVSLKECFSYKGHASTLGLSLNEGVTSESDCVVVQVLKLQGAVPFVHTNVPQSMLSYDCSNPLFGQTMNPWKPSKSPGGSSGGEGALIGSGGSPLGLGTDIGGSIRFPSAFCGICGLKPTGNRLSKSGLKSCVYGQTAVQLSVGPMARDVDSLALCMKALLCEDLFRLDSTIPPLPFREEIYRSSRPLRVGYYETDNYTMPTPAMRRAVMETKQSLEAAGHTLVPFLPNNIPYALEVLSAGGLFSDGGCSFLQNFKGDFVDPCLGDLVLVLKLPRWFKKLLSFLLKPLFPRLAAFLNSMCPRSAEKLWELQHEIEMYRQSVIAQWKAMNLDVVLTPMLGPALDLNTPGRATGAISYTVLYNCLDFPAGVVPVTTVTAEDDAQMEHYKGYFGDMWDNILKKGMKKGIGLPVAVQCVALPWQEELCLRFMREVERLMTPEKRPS

[3] = molecular target: T3, Fatty-acid amide hydrolase 1 (Rattus norvegicus) (UniProt P97612); test: In vivo inhibition of FAAH in CFA induced Sprague-Dawley rat WBC assessed as elevation of AEA level at 0.1 to 10 mg/kg, po using 3H-labeled AEA as substrate; format: functional, organism-based; conditions: dose 0.1-10 mg/kg
T3 sequence (whole entry): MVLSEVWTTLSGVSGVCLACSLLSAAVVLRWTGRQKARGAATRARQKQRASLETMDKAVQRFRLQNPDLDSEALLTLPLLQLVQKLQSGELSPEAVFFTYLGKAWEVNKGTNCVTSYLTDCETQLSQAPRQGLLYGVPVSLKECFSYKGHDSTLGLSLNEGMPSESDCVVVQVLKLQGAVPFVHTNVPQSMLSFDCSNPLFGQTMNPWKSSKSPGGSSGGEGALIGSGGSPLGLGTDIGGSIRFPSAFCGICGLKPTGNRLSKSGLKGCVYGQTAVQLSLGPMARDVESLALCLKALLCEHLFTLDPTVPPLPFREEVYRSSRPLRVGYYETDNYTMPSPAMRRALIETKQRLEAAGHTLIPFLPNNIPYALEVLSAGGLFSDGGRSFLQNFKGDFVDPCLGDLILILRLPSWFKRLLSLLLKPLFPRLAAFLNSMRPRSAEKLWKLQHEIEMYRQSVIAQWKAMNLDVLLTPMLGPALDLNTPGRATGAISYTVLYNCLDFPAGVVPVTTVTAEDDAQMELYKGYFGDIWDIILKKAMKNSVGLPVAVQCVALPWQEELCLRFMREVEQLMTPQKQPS

[4] = molecular target: T4, Fatty-acid amide hydrolase 1 (Rattus norvegicus, UniProt P97612); test: Inhibition of rat FAAH assessed as kinact/Ki ratio incubated for 1 min in presence of glutamate dehydrogenase by 384-well format microplate reader assay
T4 sequence (P97612 whole entry): T3 sequence (whole entry)

[5] = molecular target: T3, Fatty-acid amide hydrolase 1 (Rattus norvegicus); test: In vivo inhibition of FAAH in CFA induced Sprague-Dawley rat WBC at 0.1 to 10 mg/kg, po relative to control; format: functional, organism-based; conditions: dose 0.1-10 mg/kg
In short: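 Brain and blood leukocyte membrane fractions from CFA rats after oral dosing. FAAH activity measured with 3H-labeled AEA substrate, quantifying released 3H-ethanolamine; n = 3 rats/group. Time course sampled at 1, 2, 4, 8, 24 h after 1 mg/kg.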

Mus musculus [6] = test: Antinociceptive activity in C57BL6/J mouse assessed as effect in body temperature at 1 to 10 mg/kg, po administered for 4 hrs; format: functional, organism-based; conditions: dose 1-10 mg/kg
In short: (§2)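 Male C57BL/6J mice, 7 weeks old, n = 8/group, dosed orally at 1 or 10 mg/kg in PEG 300 (4 ml/kg). Tetrad tested 4 h postdose: locomotor activity, tail-immersion thermal nociception, catalepsy (assessed 60 s), body temperature. Means ± S.E.M. versus vehicle.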

[7] = Brain concentration in CFA induced Sprague-Dawley rat at 0.1 mg/kg, po by LC/MS analysis; format: ADME, organism-based; conditions: in vivo, read-out: Ct
Mus musculus [8] = test: Antinociceptive activity in C57BL6/J mouse assessed as increased tail withdrawal latency at 1 to 10 mg/kg, po administered for 4 hrs; format: functional, organism-based; conditions: dose 1-10 mg/kg; in short: as §2
Rattus norvegicus [9] = test: Antihyperalgesic activity in MIA induced Sprague-Dawley rat assessed as effect on pain behaviour in contralateral knee joint at 0.3 to 3 mg/kg, po administered once daily for 3 consecutive days; format: functional, organism-based; conditions: dose 0.3-3 mg/kg, time 3.0 day
In short: (§3)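 Male Sprague-Dawley rats (220–270 g), isoflurane-anesthetized, given 2 mg MIA in 0.9% saline (50 μl) intra-articular into the knee. From day 14, oral dosing at 10 ml/kg once daily for 3 days in 4% 2-hydroxypropyl-β-cyclodextrin/1% ethanol in 0.01 M HCl. Celecoxib 30 mg/kg in 0.5% methylcellulose twice daily. Joint compression threshold by digital Randall-Selitto at 2 and 4 h postdose on days 1 and 3; n = 10/group.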

Rattus norvegicus [10] = test: Antihyperalgesic activity in MIA induced Sprague-Dawley rat assessed as increased joint compression thresholds at 0.3 mg/kg, po administered once daily for 3 consecutive days and measured after 2 to 4 hrs; format: functional, organism-based; conditions: time 3.0 day; in short: as §3

O=C(Nc1cccnn1)N1CCC(=Cc2cccc(Oc3ccc(C(F)(F)F)cn3)c2)CC1
inhibition [1]: Active
inhibition [2]: Active
inhibition [3]: Active
IC50 [4]: 0.0431 µM
inhibition [5]: 98%
Activity (Mus musculus [6]): Non-Toxic
concentration [7]: 38.9 nM
Activity (Mus musculus [8]): Toxic
Activity (Rattus norvegicus [9]): inactive
Activity (Rattus norvegicus [10]): Active
